Test results from ChEMBL document CHEMBL4330096, “Discovery of potent and selective 5-azaindazole inhibitors of leucine-rich repeat kinase 2 (LRRK2) - Part 1” (Bioorg Med Chem Lett, 2019).

Columns and labels:
[1] = target: SRSF protein kinase 1 (Homo sapiens) (UniProt Q96SB4); assay: Inhibition of SRPK1 (unknown origin) at 10 uM relative to control
Outline: (§1)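 Single-concentration screen across a panel of 59 protein kinases, with each compound tested at one fixed concentration. The read-out is residual kinase activity relative to control. Panel results are also condensed into a rescaled geometric mean (RGM) selectivity score.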

[2] = target: Rho-associated protein kinase 2 (Homo sapiens) (UniProt O75116); assay: Inhibition of ROCK2 (unknown origin) at 10 uM relative to control
Outline: (§2)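 Single-concentration screen of each compound against a 59-protein-kinase panel, run at 10 µM or 1 µM. Activity relative to control is shown as a heat map across the panel.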

[3] = target: Calcium/calmodulin-dependent protein kinase type 1 (Homo sapiens) (UniProt Q14012); assay: Inhibition of CAMK1 (unknown origin) at 10 uM relative to control
Outline: (§3)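 Single-point screen of each compound against a panel of 59 protein kinases, at 1 or 10 μM. The panel data are also summarised as a rescaled geometric mean selectivity score.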

[4] = target: Serine/threonine-protein kinase PLK1 (Homo sapiens) (UniProt P53350); assay: Inhibition of PLK1 (unknown origin) at 10 uM relative to control; outline: as §2
[5] = target: T1, CDK2/Cyclin A2 (Homo sapiens) (UniProt P24941+P20248); assay: Inhibition of CDK2/cyclinA (unknown origin) at 10 uM relative to control; type: protein-complex assay; outline: as §3
[6] = target: Calcium/calmodulin-dependent protein kinase kinase 2 (Homo sapiens) (UniProt Q96RR4); assay: Inhibition of CAMKKb (unknown origin) at 10 uM relative to control; outline: as §3
[7] = target: T2, Eukaryotic elongation factor 2 kinase (Homo sapiens) (UniProt O00418); assay: Inhibition of EF2K (unknown origin) at 10 uM relative to control; outline: as §3
T2 sequence (whole entry): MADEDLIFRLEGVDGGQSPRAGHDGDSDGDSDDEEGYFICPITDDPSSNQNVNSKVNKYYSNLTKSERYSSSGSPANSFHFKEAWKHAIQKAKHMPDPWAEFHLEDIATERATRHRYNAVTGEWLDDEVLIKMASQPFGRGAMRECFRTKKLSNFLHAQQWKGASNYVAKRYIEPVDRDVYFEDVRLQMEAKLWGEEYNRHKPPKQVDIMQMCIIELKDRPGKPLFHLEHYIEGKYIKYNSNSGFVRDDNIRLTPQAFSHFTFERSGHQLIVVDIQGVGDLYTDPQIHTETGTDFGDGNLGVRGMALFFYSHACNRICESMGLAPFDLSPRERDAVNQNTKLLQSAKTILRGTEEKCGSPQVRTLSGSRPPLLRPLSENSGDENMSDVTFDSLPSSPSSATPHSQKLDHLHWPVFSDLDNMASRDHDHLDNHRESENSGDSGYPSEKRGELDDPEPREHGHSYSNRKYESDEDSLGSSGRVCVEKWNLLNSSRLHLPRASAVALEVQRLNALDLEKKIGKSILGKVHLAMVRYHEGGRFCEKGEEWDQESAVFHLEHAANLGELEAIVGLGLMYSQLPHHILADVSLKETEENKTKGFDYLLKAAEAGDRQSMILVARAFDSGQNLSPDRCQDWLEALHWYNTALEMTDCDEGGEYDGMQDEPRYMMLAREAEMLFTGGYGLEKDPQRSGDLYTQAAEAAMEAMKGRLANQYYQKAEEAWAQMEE

[8] = target: Ribosomal protein S6 kinase alpha-5 (Homo sapiens) (UniProt O75582); assay: Inhibition of MSK1 (unknown origin) at 1 uM relative to control; outline: as §2
[9] = target: Mitogen-activated protein kinase 3 (Homo sapiens) (UniProt P27361); assay: Inhibition of ERK1 (unknown origin) at 1 uM relative to control; outline: as §3
[10] = target: Mitogen-activated protein kinase 8 (Homo sapiens) (UniProt P45983); assay: Inhibition of JNK1 (unknown origin) at 1 uM relative to control; outline: as §3
Homo sapiens = species: Homo sapiens; assay: Inhibition of PKA (unknown origin) at 1 uM relative to control; outline: as §2
[11] = target: Tyrosine-protein kinase Lck (Homo sapiens) (UniProt P06239); assay: Inhibition of Lck (unknown origin) at 1 uM relative to control; outline: as §3
[12] = target: T3, Serine/threonine-protein kinase Sgk1 (Homo sapiens) (UniProt O00141); assay: Inhibition of SGK1 (unknown origin) at 1 uM relative to control; outline: as §1
T3 sequence (whole entry): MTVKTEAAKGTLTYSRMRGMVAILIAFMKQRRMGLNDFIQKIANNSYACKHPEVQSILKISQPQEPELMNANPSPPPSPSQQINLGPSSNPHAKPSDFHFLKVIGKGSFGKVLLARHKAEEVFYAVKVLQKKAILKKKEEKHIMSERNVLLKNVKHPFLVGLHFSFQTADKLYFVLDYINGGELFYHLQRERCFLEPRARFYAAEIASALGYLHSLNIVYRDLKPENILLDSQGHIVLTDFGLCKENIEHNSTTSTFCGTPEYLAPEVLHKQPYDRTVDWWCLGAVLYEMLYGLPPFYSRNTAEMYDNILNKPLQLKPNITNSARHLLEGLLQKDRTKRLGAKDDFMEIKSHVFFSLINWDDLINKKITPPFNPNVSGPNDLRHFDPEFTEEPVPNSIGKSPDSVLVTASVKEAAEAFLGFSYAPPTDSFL

[13] = target: Protein kinase C alpha type (Homo sapiens) (UniProt P17252); assay: Inhibition of PKCa (unknown origin) at 1 uM relative to control; outline: as §2
[14] = target: Dual specificity mitogen-activated protein kinase kinase 1 (Homo sapiens) (UniProt Q02750); assay: Inhibition of MKK1 (unknown origin) at 1 uM relative to control; outline: as §2
[15] = target: Mitogen-activated protein kinase 14 (Homo sapiens) (UniProt Q16539); assay: Inhibition of p38a MAPK (unknown origin) at 1 uM relative to control; outline: as §1
[16] = target: Ribosomal protein S6 kinase alpha-1 (Homo sapiens) (UniProt Q15418); assay: Inhibition of RSK1 (unknown origin) at 1 uM relative to control; outline: as §2
[17] = target: Proto-oncogene tyrosine-protein kinase Src (Homo sapiens) (UniProt P12931); assay: Inhibition of Src (unknown origin) at 1 uM relative to control; outline: as §1
[18] = target: Ribosomal protein S6 kinase alpha-3 (Homo sapiens) (UniProt P51812); assay: Inhibition of RSK2 (unknown origin) at 1 uM relative to control; outline: as §1
[19] = target: MAP kinase-interacting serine/threonine-protein kinase 2 (Homo sapiens) (UniProt Q9HBH9); assay: Inhibition of MNK2 (unknown origin) at 1 uM relative to control; outline: as §2
[20] = target: T1, CDK2/Cyclin A2 (Homo sapiens); assay: Inhibition of CDK2/cyclinA (unknown origin) at 1 uM relative to control; type: protein-complex assay; outline: as §3

Chain of Serine/threonine-protein kinase PLK1 (Homo sapiens) (P53350 whole entry): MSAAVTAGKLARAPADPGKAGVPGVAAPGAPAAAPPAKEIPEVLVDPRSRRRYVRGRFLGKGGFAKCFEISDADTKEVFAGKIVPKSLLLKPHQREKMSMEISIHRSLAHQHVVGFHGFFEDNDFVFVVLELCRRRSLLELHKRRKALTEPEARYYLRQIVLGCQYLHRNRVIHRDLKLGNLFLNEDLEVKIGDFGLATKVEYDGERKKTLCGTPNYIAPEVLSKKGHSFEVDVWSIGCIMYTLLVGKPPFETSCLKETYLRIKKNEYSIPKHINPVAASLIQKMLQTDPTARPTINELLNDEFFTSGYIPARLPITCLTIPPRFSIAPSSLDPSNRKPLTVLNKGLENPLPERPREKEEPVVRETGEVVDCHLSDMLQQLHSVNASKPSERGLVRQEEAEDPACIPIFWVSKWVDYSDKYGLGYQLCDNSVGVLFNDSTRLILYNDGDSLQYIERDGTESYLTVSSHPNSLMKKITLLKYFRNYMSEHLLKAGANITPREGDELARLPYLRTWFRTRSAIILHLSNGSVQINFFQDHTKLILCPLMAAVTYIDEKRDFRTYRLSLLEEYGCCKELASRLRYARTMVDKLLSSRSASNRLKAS
Chain of Rho-associated protein kinase 2 (Homo sapiens) (O75116 whole entry, looked up): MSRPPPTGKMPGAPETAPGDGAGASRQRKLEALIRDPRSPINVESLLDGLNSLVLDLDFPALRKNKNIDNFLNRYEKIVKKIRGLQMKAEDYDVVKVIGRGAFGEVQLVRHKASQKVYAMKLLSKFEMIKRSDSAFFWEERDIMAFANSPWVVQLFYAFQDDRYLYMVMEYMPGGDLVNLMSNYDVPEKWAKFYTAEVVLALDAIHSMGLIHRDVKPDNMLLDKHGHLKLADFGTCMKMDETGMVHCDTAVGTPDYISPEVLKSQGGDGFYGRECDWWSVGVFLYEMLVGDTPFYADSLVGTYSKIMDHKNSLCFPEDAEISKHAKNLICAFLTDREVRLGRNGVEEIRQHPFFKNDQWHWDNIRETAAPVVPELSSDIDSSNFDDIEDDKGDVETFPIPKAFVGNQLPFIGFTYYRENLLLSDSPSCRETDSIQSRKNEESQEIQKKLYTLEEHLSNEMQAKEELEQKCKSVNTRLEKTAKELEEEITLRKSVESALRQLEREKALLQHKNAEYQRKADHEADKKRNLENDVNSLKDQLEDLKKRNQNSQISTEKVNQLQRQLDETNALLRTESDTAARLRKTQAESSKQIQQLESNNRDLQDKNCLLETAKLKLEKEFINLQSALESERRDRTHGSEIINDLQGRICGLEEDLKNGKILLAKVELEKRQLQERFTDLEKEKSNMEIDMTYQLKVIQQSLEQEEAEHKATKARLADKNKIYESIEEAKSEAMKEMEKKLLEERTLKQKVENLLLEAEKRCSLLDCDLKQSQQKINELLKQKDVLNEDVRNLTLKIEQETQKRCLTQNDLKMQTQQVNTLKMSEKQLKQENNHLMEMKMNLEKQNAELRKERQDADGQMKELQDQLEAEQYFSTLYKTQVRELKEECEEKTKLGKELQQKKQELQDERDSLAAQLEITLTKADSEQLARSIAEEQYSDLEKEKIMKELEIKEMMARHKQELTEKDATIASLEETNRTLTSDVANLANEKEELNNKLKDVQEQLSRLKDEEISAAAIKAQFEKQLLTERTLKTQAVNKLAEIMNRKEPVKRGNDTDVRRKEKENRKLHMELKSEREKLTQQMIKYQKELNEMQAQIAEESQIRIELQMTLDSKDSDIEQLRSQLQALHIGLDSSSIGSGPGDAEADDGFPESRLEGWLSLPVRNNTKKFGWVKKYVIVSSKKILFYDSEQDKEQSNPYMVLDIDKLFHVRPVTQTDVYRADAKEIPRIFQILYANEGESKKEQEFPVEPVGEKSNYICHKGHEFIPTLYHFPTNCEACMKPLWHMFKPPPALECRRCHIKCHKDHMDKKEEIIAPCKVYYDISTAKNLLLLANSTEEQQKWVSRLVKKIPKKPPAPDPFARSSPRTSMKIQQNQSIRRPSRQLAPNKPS
Chain of Calcium/calmodulin-dependent protein kinase kinase 2 (Homo sapiens) (Q96RR4 2-588 limits assumed): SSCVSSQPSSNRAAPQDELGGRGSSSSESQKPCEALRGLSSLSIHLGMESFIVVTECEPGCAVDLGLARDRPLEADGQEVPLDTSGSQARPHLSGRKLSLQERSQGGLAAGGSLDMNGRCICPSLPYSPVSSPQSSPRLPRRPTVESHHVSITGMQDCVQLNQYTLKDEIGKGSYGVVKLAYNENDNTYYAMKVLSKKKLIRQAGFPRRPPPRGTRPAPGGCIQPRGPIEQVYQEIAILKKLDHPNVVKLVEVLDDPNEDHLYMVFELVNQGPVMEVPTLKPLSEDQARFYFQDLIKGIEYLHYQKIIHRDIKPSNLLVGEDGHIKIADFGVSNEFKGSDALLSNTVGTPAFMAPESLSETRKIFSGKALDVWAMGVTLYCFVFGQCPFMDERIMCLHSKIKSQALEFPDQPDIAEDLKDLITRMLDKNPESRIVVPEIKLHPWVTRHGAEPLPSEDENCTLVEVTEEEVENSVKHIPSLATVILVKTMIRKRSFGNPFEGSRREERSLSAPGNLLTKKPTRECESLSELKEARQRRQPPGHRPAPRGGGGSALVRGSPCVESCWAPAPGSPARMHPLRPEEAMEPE
Chain of SRSF protein kinase 1 (Homo sapiens) (Q96SB4 whole entry): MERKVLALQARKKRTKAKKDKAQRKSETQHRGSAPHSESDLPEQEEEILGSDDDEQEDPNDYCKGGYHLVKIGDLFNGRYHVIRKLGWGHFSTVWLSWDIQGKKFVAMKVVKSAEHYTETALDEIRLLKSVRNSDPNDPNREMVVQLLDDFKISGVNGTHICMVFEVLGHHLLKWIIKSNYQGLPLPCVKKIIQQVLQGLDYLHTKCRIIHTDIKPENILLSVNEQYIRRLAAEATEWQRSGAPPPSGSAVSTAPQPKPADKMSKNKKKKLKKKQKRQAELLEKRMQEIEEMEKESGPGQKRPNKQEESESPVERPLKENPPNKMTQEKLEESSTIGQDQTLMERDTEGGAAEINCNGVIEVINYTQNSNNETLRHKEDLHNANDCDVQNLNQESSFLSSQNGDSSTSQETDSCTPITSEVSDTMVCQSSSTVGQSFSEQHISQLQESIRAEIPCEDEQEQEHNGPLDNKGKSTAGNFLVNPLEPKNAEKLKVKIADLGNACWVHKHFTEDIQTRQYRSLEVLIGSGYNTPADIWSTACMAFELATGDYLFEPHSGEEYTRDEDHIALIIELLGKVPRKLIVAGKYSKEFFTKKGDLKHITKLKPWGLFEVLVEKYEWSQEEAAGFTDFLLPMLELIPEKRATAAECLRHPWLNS
Chain of Calcium/calmodulin-dependent protein kinase type 1 (Homo sapiens) (Q14012 whole entry, looked up): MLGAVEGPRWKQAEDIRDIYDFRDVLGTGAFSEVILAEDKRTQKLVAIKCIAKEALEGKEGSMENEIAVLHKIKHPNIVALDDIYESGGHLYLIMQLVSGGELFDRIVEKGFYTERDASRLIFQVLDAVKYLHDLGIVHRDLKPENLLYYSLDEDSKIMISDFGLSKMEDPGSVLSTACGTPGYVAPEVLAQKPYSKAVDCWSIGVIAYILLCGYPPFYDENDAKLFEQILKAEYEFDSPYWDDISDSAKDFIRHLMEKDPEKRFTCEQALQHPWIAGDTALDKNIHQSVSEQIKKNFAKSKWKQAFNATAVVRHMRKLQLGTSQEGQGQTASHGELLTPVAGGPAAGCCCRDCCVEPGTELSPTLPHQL
Chain of Dual specificity mitogen-activated protein kinase kinase 1 (Homo sapiens) (Q02750 whole entry): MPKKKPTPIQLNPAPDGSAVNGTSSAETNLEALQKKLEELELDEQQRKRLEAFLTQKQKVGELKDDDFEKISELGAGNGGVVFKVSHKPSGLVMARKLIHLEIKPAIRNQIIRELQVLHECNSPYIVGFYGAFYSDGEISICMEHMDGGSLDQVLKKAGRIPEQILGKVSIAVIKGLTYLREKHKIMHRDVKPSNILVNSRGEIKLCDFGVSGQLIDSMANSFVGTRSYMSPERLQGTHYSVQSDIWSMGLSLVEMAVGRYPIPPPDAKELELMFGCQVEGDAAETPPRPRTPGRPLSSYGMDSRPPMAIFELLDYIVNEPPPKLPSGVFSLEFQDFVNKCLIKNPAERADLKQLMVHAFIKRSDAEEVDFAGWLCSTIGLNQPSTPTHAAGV
Chain of Mitogen-activated protein kinase 3 (Homo sapiens) (P27361 whole entry): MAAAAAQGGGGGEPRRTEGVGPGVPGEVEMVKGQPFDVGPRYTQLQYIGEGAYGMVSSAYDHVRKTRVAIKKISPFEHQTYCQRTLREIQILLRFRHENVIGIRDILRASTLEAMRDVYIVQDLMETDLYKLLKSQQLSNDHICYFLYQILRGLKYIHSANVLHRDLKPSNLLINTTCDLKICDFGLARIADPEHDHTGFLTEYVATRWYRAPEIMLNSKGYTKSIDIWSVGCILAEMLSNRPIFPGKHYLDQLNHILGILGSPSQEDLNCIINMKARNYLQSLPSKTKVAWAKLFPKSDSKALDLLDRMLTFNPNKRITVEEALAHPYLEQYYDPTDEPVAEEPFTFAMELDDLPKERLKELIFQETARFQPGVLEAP

| Compound | inhibition [1] [%] | inhibition [2] [%] | inhibition [3] [%] | inhibition [4] [%] | inhibition [5] [%] | inhibition [6] [%] | inhibition [7] [%] | inhibition [8] [%] | inhibition [9] [%] | inhibition [10] [%] | inhibition (Homo sapiens) [%] | inhibition [11] [%] | inhibition [12] [%] | inhibition [13] [%] | inhibition [14] [%] | inhibition [15] [%] | inhibition [16] [%] | inhibition [17] [%] | inhibition [18] [%] | inhibition [19] [%] | other results |
| --- | --- | --- | --- | --- | --- | --- | --- | --- | --- | --- | --- | --- | --- | --- | --- | --- | --- | --- | --- | --- | --- |
| Cc1n[nH]c2ccnc(NC3CCCCC3)c12 | 10 | 79 | 13 | 34 | 86 | 46 | 0 | – | – | – | – | – | – | – | – | – | – | – | – | – | – |
| Cc1n[nH]c2ccnc(Nc3ccc4ncsc4c3)c12 | 0 | – | – | – | 78 | – | – | – | – | – | – | – | – | – | – | – | – | – | – | – | – |
| Cc1n[nH]c2ccnc(OC3CCCCC3)c12 | 20 | 92 | 41 | 53 | 86 | 72 | 0 | – | – | – | – | – | – | – | – | – | – | – | – | – | – |
| CC(C)n1cc(-c2n[nH]c3ccnc(OC4CCOCC4)c23)cn1 | – | – | – | – | – | – | – | 18 | 28 | 27 | 11 | 0 | 12 | 0 | 57 | 0 | 62 | 0 | 58 | 5 | inhibition [20]: 66% |
| c1cc(-c2n[nH]c3ccnc(OC4CCOCC4)c23)cc(N2CCOCC2)n1 | – | – | – | – | – | – | – | 0 | 37 | 47 | 26 | 8 | 0 | 0 | 7 | 0 | 3 | 0 | 0 | 13 | inhibition [20]: 23% |
| Cc1n[nH]c2ccnc(Nc3ccccc3F)c12 | 17 | 62 | 23 | 72 | 79 | 36 | 0 | – | – | – | – | – | – | – | – | – | – | – | – | – | – |
